Data set [1] deals with S. aureus BstA. Type of data set: biochemical, Staphylococcus aureus. The settings on record: for reduction of enzymatic rate compared to untreated +BstA reaction / reaction rate of +BstA reaction after treatment: 1 mM phenanthroline, 220 nM BstA; for reaction rate of +BstA reaction after treatment: 50 μM BSH, 23°C.
For data set [2], the system named is S. aureus BstA. As to the kind of experiment: Direct BstA reactions. It counts as biochemical, Staphylococcus aureus. The settings on record: for BstA dependence of reaction with BSH: with and without BstA. The procedure, abridged: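 Purified His6-tag-cleaved S. aureus BstA, expressed in E. coli C41 (DE3). Cerulenin and BSH, 500 μM each, reacted with and without 220 nM BstA. Samples diluted 5-fold into 10 mM methanesulfonic acid, concentrated, then run on C18 reverse-phase HPLC at 0.4 mL/min with a 0–70% B gradient over 40 min (A 0.05% TFA-water, B 60% acetonitrile-water). Detection at 220 nm.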

Data set [3] has as its target T1, BstA (Staphylococcus aureus, UniProt A0A0H2XDW9). As to the kind of experiment: Saturation kinetics of BstA. Type of data set: biochemical. The settings on record: for kcat: pH 7.0, BSH and mBCl at 37°C with 220 nM BstA, CDNB at 23°C with 2.8 μM BstA.
In data set [4] the test system is S. aureus FosB. The settings on record: read-out: Km of FosB for BSH; cited from earlier work.
For data set [5] the following is noted: cited from earlier work.
A short description of data set [6]: Direct non-enzymatic reaction with BSH.
For data set [7], the target named is T1, BstA. As to the kind of experiment: Inhibition constants of carboxamido-1,3,4-oxadiazole kinase inhibitors. It counts as biochemical.
For data set [8], the system named is S. aureus MW2. The conditions noted are these: cited from earlier work.
Setting [9] is: + 220 nM BstA, 50 μM thiol, 50 μM mBCl, pH 7.0.
The mark [10] stands for this setting: − BstA, 50 μM thiol, 50 μM mBCl, pH 7.0.

Like-named read-outs stand apart in the source and are kept apart here.

As usually defined, the kcat is the maximal rate divided by the concentration of active sites. One may read the Km as the concentration of substrate that gives half-maximal velocity. A word on the Ki: it is the dissociation constant of the complex between target and ligand, obtained from inhibition or displacement. Read a high Ki as lower affinity.

For the compound `c1cnc2c(c1)ccc1ncccc12` [1,7-phenanthroline], the “reduction of enzymatic rate compared to untreated +BstA reaction” value in data set [1] was 27%. Further, the “reaction rate of +BstA reaction after treatment” value in data set [1] (50 μM mBCl) came out at 105 nmol/min/mg.
`c1cnc2c(c1)ccc1cccnc12` [1,10-phenanthroline]: the “reduction of enzymatic rate compared to untreated +BstA reaction” value in data set [1] was greater than 99%. Besides, the “reaction rate of +BstA reaction after treatment” value in data set [1] (50 μM mBCl) stood at 12.5 ± 0.7 nmol/min/mg.
As for `CCCCCC(O)/C=C/C=O` (centres unmarked) [4-hydroxynonenal], the “BstA dependence of reaction with BSH” value in data set [2] is given as “BstA-independent”.
`N[C@@H](CS)C(=O)N[C@H]1[C@@H](O[C@@H](CC(=O)O)C(=O)O)O[C@H](CO)[C@@H](O)[C@@H]1O` [BSH, bacillithiol]: the “Specific Activity + BstA” value in data set [1] (setting [9]) was found to be 152 ± 8 nmol/min/mg. Besides, the “Specific Activity − BstA” value in data set [1] (setting [10]) worked out at 8.4 ± 0.3 nmol/min/mg. Also, the “Km of BstA for BSH lower than that of S. aureus FosB” value in data set [3] (BstA vs FosB) worked out at 260 fold. Moreover, in data set [3], the kcat is 0.21 ± 0.01 s⁻¹. In data set [4], the Km was 4.2 ± 0.7 mM. Besides, the “thiol pKa” value in data set [5] is given as 7.46.
On to `O=[N+]([O-])c1ccc(Cl)c([N+](=O)[O-])c1` [CDNB, 1-chloro-2,4-dinitrobenzene], for which the “catalytic efficiency below that of mBCl” value in data set [3] (CDNB vs mBCl) was 8 fold. Also, the kcat in data set [3] amounted to 0.22 ± 0.02 s⁻¹.
With `CC(C)(COP(=O)(O)OP(=O)(O)OC[C@H]1O[C@@H](n2cnc3c(N)ncnc32)[C@H](O)[C@@H]1OP(=O)(O)O)[C@@H](O)C(=O)NCCC(=O)NCCS` [Coenzyme A, coenzyme A], in data set [1] (setting [9]), the “Specific Activity + BstA” value was determined as 1.4 ± 0.1 nmol/min/mg. Also, the “Specific Activity − BstA” value in data set [1] (setting [10]) was 1.2 ± 0.1 nmol/min/mg. In addition, the “thiol pKa” value in data set [5] is given as 9.6.
Turning to `N[C@@H](CS)C(=O)O` [Cysteine, cysteine], the “Specific Activity + BstA” value in data set [1] (setting [9]) was found to be 8.3 ± 0.5 nmol/min/mg. Further, the “Specific Activity − BstA” value in data set [1] (setting [10]) stood at 6.7 ± 0.3 nmol/min/mg.
For the compound `O=C(O)CN(CCN(CC(=O)O)CC(=O)O)CC(=O)O` [EDTA, ethylenediaminetetraacetic acid], the “effect on BstA activity” value in data set [1] was “abolished activity”.
On to `N[C@@H](CCC(=O)N[C@@H](CS)C(=O)NCC(=O)O)C(=O)O` [Glutathione, glutathione], for which, in data set [1] (pH 7), the “Specific Activity + BstA” value was 3.9 ± 0.1 nmol/min/mg and the “Specific Activity − BstA” value came to 4.4 ± 0.4 nmol/min/mg.
As for `CC(=O)N[C@@H](CS)C(=O)N[C@H]1[C@@H](OC2[C@H](O)[C@H](O)C(O)[C@H](O)[C@H]2O)O[C@H](CO)[C@@H](O)[C@@H]1O` (some centres unmarked) [Mycothiol, mycothiol], in data set [1] (setting [9]), the “Specific Activity + BstA” value was found to be 3.3 ± 0.1 nmol/min/mg. The “Specific Activity − BstA” value in data set [1] (setting [10]) came to 3.0 ± 0.1 nmol/min/mg.
On to `C/C=C/C/C=C/CCC(=O)[C@H]1O[C@H]1C(N)=O` [cerulenin], for which the “adduct formation rate with BSH, +BstA” value in data set [2] (500 μM cerulenin, 500 μM BSH, 220 nM BstA) was 300 nmol/min/mg. For the same compound, the “BstA catalyzed reaction rate” value in data set [2] (cerulenin with BSH, net enzymatic rate) was found to be 130 nmol/min/mg. In addition, the “BstA dependence of reaction with BSH” value in data set [2] is “weak substrate”. Also, the “non-enzymatic rate of adduct formation with BSH” value in data set [6] (500 μM cerulenin, 500 μM BSH, −BstA) is 170 nmol/min/mg.
`O=C(Nc1nnc(-c2ccc(F)cc2)o1)c1ccc(Br)s1` [compound 3, 5-bromo-N-[5-(4-fluorophenyl)-1,3,4-oxadiazol-2-yl]thiophene-2-carboxamide] returned a Ki in data set [7] of roughly 3 µM. The “inhibition of BstA in concentration dependent inhibitor studies” value in data set [7] (5 μM inhibitor) is “effective inhibitor”.
`C=C(CC)C(=O)c1ccc(OCC(=O)O)c(Cl)c1Cl` [etacrynic acid]: the “BstA dependence of reaction with BSH” value in data set [2] is on record as “BstA-independent”.
For the compound `OO` [hydrogen peroxide], in data set [8], the “increase of bstA expression” value is 3 fold, the “upregulation of brxB ortholog” value was 6 fold and the “upregulation of glxA ortholog” value is recorded as 2 fold.
With `OCl` [hypochlorous acid], in data set [8], the “increase of bstA expression” value is on record as 2 fold, the “upregulation of brxB ortholog” value is given as 2 fold and the “upregulation of glxA ortholog” value is given as 3 fold.
For `Cc1c(C)n2c(CCl)c(C)c(=O)n2c1=O` [mBCl, monochlorobimane], in data set [3] (mBCl vs CDNB), the “Km below the Km of CDNB” value is on record as “over 10 fold”. Besides, the kcat in data set [3] came out at 0.30 ± 0.02 s⁻¹.
`CO[C@H]1/C=C/O[C@@]2(C)Oc3c(C)c(O)c4c(c3C2=O)C(=O)C=C(NC(=O)/C(C)=C\C=C\[C@H](C)[C@H](O)[C@@H](C)[C@@H](O)[C@@H](C)[C@H](OC(C)=O)[C@@H]1C)C4=O` [rifamycin S]: in data set [2], the “BstA dependence of reaction with BSH” value is reported as “BstA-independent”. In addition, the “rate of direct reaction with BSH” value in data set [6] (50 μM each, pH 7.0 and pH 6.0, BstA-independent) is greater than 35 µM/min.
Take `C[S+]([O-])CCCCN=C=S` (centres unmarked) [sulforaphane]: in data set [2], the “BstA dependence of reaction with BSH” value was “BstA-independent”.

(Values after PMC4802972 (Biochimica et biophysica acta, 2014).)
